# Source: ChEMBL document CHEMBL1157615, “N-methyl phenylalanine-rich peptides as highly versatile blood-brain barrier shuttles” (J Med Chem, 2010)
# Numbered stars: 1 amine (or outer) side, 2 acyl side, 3 side chain; on linkers, the order of the positions; unused ones are H or OH. Square brackets hold non-standard residues; d marks the D form. Peptide text beside a SMILES is read from it. * marks the point of attachment. ξ: configuration not given here. 2Nal = N[C@@H](Cc1ccc2ccccc2c1)C(=O)O; NMeF = CN[C@@H](Cc1ccccc1)C(=O)O; ξNip = O=C(C1CCCN([*:1])C1)[*:2]; X1 = NCC(=O)CCC(=O)*; GABA = NCCCC(=O)O
# Assays:
# [1] = Permeability across artificial membrane assessed as compound transport at 200 uM after 4 hrs by PAMPA using HPLC/MS method; type: ADME
# In short: (§1)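 PAMPA with porcine polar brain lipid extract (20 mg/mL in dodecane) on the filter; 200 μM compound in water with 20% 1-propanol cosolvent in donor, water in acceptor; 4 h at room temperature, saturated humidity, orbital shaking 100 rpm. Donor and acceptor quantified by HPLC-MS against external calibration curves. Pe and % transport from acceptor versus initial donor concentration; retention from mass balance.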
# [2] = Permeability across artificial membrane assessed as membrane retention at 200 uM by PAMPA using HPLC/MS method; type: ADME; in short: as §1
# [3] = Effective permeability across artificial membrane at 200 uM by PAMPA using HPLC/MS method; type: ADME; conditions: read-out: permeability; in short: as §1
# [4] = Apparent permeability in BBMEC assessed as membrane retention; type: ADME, cell membranes, Bos taurus; conditions: cattle
# [5] = Apparent permeability in BBMEC assessed as compound transport after 2 hrs; type: ADME, Bos taurus; conditions: cattle
# [6] = Apparent permeability in BBMEC; type: ADME, Bos taurus; conditions: cattle
SMILES,Activity [1] [%],Activity [2] [%],Papp at 200 µM [3] [×10⁻⁶ cm/s],Activity [4] [%],Activity [5] [%],Papp [6] [×10⁻⁶ cm/s]
CC(=O)N1CCC[C@H]1C(=O)N1CCC[C@H]1C(=O)N1CCC[C@H]1C(=O)N1CCC[C@H]1C(N)=O (Ac-PPPP-NH2),0,0,–,–,–,–
CC(=O)N1CCC[C@H]1C(=O)N1CCC[C@H]1C(=O)N1CCC[C@H]1C(=O)N1CCC[C@H]1C(=O)N1CCC[C@H]1C(=O)N1CCC[C@H]1C(N)=O (Ac-PPPPPP-NH2),0,0,–,–,–,–
CC(=O)N1CCC[C@H]1C(=O)N1CCC[C@H]1C(=O)N1CCC[C@H]1C(=O)N1CCC[C@H]1C(=O)N1CCC[C@H]1C(=O)N1CCC[C@H]1C(=O)N1CCC[C@H]1C(=O)N1CCC[C@H]1C(=O)N1CCC[C@H]1C(=O)N1CCC[C@H]1C(N)=O (Ac-PPPPPPPPPP-NH2),0,0,–,–,–,–
CN(C(=O)CCC(=O)CN)[C@@H](Cc1ccccc1)C(=O)N(C)[C@@H](Cc1ccccc1)C(=O)N(C)[C@@H](Cc1ccccc1)C(=O)N(C)[C@@H](Cc1ccccc1)C(N)=O (X1-[NMeF][NMeF][NMeF][NMeF]-NH2),2.1,14.5,1,50.7,17.8,15
CN(C(=O)[C@H](Cc1ccc2ccccc2c1)NC(=O)C1CCCNC1)[C@@H](Cc1ccccc1)C(=O)N(C)[C@@H](Cc1ccccc1)C(=O)N(C)[C@@H](Cc1ccccc1)C(N)=O (some centres undefined) (ξNip-[2Nal][NMeF][NMeF][NMeF]-NH2),2.4,23.6,1.1,83.8,4.1,3.5
Cn1c(=O)c2c(ncn2C)n(C)c1=O [CAFFEINE],–,–,–,67.4,20.6,16.1
NC(=O)N1c2ccccc2C=Cc2ccccc21 [CARBAMAZEPINE],19.3,< 1,11.5,67.5,20,16.5

# Second part, the compound after the results:
Activity [1] [%],Activity [2] [%],Papp at 200 µM [3] [×10⁻⁶ cm/s],Activity [4] [%],Activity [5] [%],Papp [6] [×10⁻⁶ cm/s],SMILES
0,0,–,–,–,–,CC(=O)N1CCC[C@H]1C(=O)N1CCC[C@H]1C(=O)N1CCC[C@H]1C(=O)N1CCC[C@H]1C(=O)N1CCC[C@H]1C(=O)N1CCC[C@H]1C(=O)N1CCC[C@H]1C(=O)N1CCC[C@H]1C(N)=O (Ac-PPPPPPPP-NH2)
0,0,–,–,–,–,CC(=O)N1CCC[C@H]1C(=O)N1CCC[C@H]1C(N)=O (Ac-Pro-Pro-NH2)
0.4,18.4,0.2,–,–,–,CN(C(=O)[C@H](Cc1ccc2ccccc2c1)NC(=O)CCCN)[C@@H](Cc1ccccc1)C(=O)N(C)[C@@H](Cc1ccccc1)C(=O)N(C)[C@@H](Cc1ccccc1)C(N)=O (H-[GABA][2Nal][NMeF][NMeF][NMeF]-NH2)
0.8,< 1,0.4,–,–,–,CN(C(=O)CCCN)[C@@H](Cc1ccccc1)C(=O)N(C)[C@@H](Cc1ccccc1)C(=O)N(C)[C@@H](Cc1ccccc1)C(=O)N(C)[C@@H](Cc1ccccc1)C(N)=O (H-[GABA][NMeF][NMeF][NMeF][NMeF]-NH2)
2.8,4.6,1.4,74,7.9,6.6,CN(C(=O)C1CCCNC1)[C@@H](Cc1ccccc1)C(=O)N(C)[C@@H](Cc1ccccc1)C(=O)N(C)[C@@H](Cc1ccccc1)C(=O)N(C)[C@@H](Cc1ccccc1)C(N)=O (some centres undefined) (ξNip-[NMeF][NMeF][NMeF][NMeF]-NH2)
0,23,–,–,–,–,NCC(=O)CCC(=O)O [AMINOLEVULINIC ACID]
0,5.4,–,–,–,–,NCCCC(=O)O [GAMMA-AMINOBUTYRIC ACID]
0,52.6,–,–,–,–,O=C(O)C1CCCNC1 (centres undefined) [NIPECOTIC ACID]
13.9,17.2,–,63,21.2,16.9,CC(C)NCC(O)COc1cccc2ccccc12 (centres undefined) [PROPRANOLOL]
